In paper PMC1301599 (Nucleic Acids Research, 2005):

Tests used:
Assay type in all cases: cell-based
[1] = test system: HIV-1 Tat-dependent trans-activation (TAR RNA; HIV-1 LTR firefly luciferase) in HeLa Tet-Off/Tat/luc-f/luc-R cells; assay: Inhibition of Tat-dependent trans-activation in HeLa cell reporter assay; details: for reduction of firefly luciferase activity, 6 h delivery with chloroquine: 6 h incubation in presence of 100 µM chloroquine, then 18 h growth, 0.312-2.5 µM
In short: (§1)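 HeLa Tet-Off/Tat/luc-f/luc-R cells (HIV-1 LTR-firefly, CMV-Renilla), 10 × 10^3/well, grown 24 h at 37°C. They were exposed 6 h in Opti-MEM with 100 µM chloroquine, with or without test compound diluted from 2.5 µM in that medium. Cells were PBS-washed, then grown 18 h in DMEM/10% FBS. Lysate firefly and Renilla luminescence was read sequentially, normalised to parallel-plate viability absorbance, and expressed as % of cells without test compound. Two replicates, three experiments.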

[2] = test system: constitutive CMV promoter-directed Renilla luciferase in HeLa Tet-Off/Tat/luc-f/luc-R cells; assay: Control Renilla luciferase expression in HeLa cell reporter assay; details: chloroquine alone treatment; data not shown
In short: as §1

[3] = test system: HeLa Tet-Off/Tat/luc-f/luc-R cells; assay: Toxicity assay; details: 100 µM chloroquine; data not shown
In short: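 This ran on a duplicate plate of HeLa Tet-Off/Tat/luc-f/luc-R cells (10 × 10^3/well, 24 h at 37°C). The plate got 6 h with 100 µM chloroquine in Opti-MEM, then a PBS wash and 18 h in DMEM/10% FBS. Live cells were quantified colorimetrically with the CellTiter 96 AQueous One reagent, absorbance at 490 nm. Two replicates in each of three experiments.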

| Compound | level of firefly luciferase activity, chloroquine alone ([1]; 100 µM chloroquine, no CPP–PNA) | level of Renilla luciferase, chloroquine alone [2] | HeLa cell viability, chloroquine alone [3] | reduction of firefly luciferase activity, 6 h delivery with chloroquine [1] |
| --- | --- | --- | --- | --- |
| CCN(CC)CCCC(C)Nc1ccnc2cc(Cl)ccc12 (centres unmarked) [chloroquine] | not significantly affected | reduction | No effect | – |
| ATCGCTCGCACCATGC (disulfide) [scrambled conjugate 13] | – | – | – | no inhibitory activity |
| CTCCGCAGCTCAGATC (disulfide) [mismatched conjugate 13] | – | – | – | no inhibitory activity |
